Screening results: PubChem BioAssay, SRMLSC
Fibroblast inh: antiproliferative effect on LL 47 fibroblasts – human, LL 47 cells, CellTiter-Glo luminescence, primary screen; viability, % at 10 µM; LL 47 human lung fibroblast viability, ATP luminescence; active compounds read low; hit rate 1.1% among 85,000; AID 719, 2007;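 active = viability at or below 50% in the single dose screen; inactive = viability above 50%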;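 note: compound exposure lasted 72 h before the ATP readout; 100% = median luminescence of untreated cell-only wells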
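test system = LL 47 human lung fibroblasts | amount = 1,150 fibroblasts seeded per well | medium = 15% FBS in IMEM | times = overnight cell rest, 72 h compound treatment at 37 °C | measured by = CellTiter-Glo luminescence measuring cellular ATP | read-out = viability percentage against median untreated-cell control | benchmarks = cell-only wells, no compound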
H69AR inhibit: proliferation blockers of H69AR lung cancer cells, primary screen, cell-based, human, 86K library; hit rate 6% among 85,000; H69AR lung tumor viability, ATP luminescence, 72 h; active compounds read low; viability, % at 10 µM;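 active = viability at or below 40%; inactive = viability above 40%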;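 note: multidrug resistant small cell line overexpressing MRP-1 efflux transporter; 100% = mean luminescence of untreated control wells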
HUVEC prolif 384: inhibitors of HUVEC proliferation, primary screen, cell-based, 384-well | CellTiter-Glo luminescence, 72 h; active compounds read low | viability, % at 10 µM (by protocol) | hit rate 1.1% among 86,000 | AID 648, 2007;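 active = viability at or below 30%; inactive = viability above 30%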;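 note: 100% = median luminescence of DMSO-only cell control wells on each plate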
bCat KO growth: primary screen for growth suppressors in beta-catenin knockout HCT116 cells (colon tumor, human); HCT116 beta-catenin knockout viability, CellTiter-Glo, 60 h; active compounds read low; viability, % at 10 µM; hit rate 1.5% among 140,000;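 active = viability at or under a set limit, the compound median less 4 SD, cut at about 6% in these data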;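 note: 0% = Hyamine 1622 control at 20 µM and 100% = untreated cell control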
PTEN del growth: growth suppression of PTEN-null HCT116, primary screen, cell-based, CellTiter-Glo; viability, % at 10 µM; HCT116 PTEN-null viability, 60 h; active compounds read low; hit rate 1.2% among 140,000; AID 827, 2007;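 active = viability at or below a set limit, 4 SD under the median of all tested compounds, cut at about 3.7% in these data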;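 note: PTEN knockout HCT116 line with beta catenin targeted HCT116 as companion control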
* marks the source's active call; other numbers are inactive results; / = no result shown. Only a selection was taken, and hits are over-represented in it overall.

SMILES | Fibroblast inh | H69AR inhibit | HUVEC prolif 384 | bCat KO growth | PTEN del growth
COc1ccc(-n2ncc3c(NCc4ccc5c(c4)OCO5)ncnc32)cc1 | 68 | 6.2* | 66 | 88 | 86
COc1ccccc1C1NC=C([N+](=O)[O-])C=C1[N+](=O)[O-] (stereo not drawn) | / | / | / | 85 | 83
CC(C)(C=O)C1=CC(=O)c2ccccc2C1=O | / | / | / | 1.3* | 1.7*
CC(C)(C)c1ccc(C(=O)NNC(=O)c2ccc(Cl)cc2)cc1 | / | / | / | 74 | 73
Oc1ccccc1N=Cc1ccc[nH]1 | 111 | 35* | 101 | 92 | 100
COc1ccc(-c2c(C(F)(F)F)oc3cc(OCC(=O)Nc4ccccc4C(F)(F)F)ccc3c2=O)cc1OC | / | / | / | 1.4* | 5
O=C(OCC#CCSc1nnc(-c2cccc3ccccc23)o1)c1cccs1 | 98 | 35* | 82 | 92 | 86
Cc1cc2c(cc(C(=O)OCC(=O)NCc3ccco3)n2C)s1 | 71 | 27* | 58 | 25 | 27
COc1ccc(CN(C)CC(=O)Nc2cc(OC)c([N+](=O)[O-])cc2C)c(OC)c1 | / | / | / | 67 | 72
O=C(Cn1nnc(-c2ccccc2Cl)n1)NCc1ccc2c(c1)OCO2 | 101 | 105 | 101 | 98 | 119
O=C(CSc1nc2cc(Cl)ccc2s1)Nc1cccc(S(=O)(=O)N2CCOCC2)c1 | / | / | / | 74 | 63
Cc1ccc(C(=O)CSc2nnc(-c3ccc4[nH]c(C)c(C)c4c3)o2)cc1C | / | / | / | 4.2* | 2.1*
COc1ccc(C(=O)/C=C/c2ccccc2C(F)(F)F)cc1 | / | / | / | 13 | 14
Cc1cccc(-n2nnnc2SCC(=O)c2cc(C)n(Cc3ccco3)c2C)c1 | / | 7.3* | 49 | 96 | 99
COc1ccc2c(c1)c(=O)oc1cc(OCC(=O)NC3CC3)ccc12 | 75 | 36* | 91 | 3.8* | 48
Cc1cc2c(ccc3c2no[n+]3[O-])nn1 | 92 | 37* | 99 | 69 | 72
C#CCN1C(=O)C(O)(CC(=O)c2cccc(OC)c2)c2ccccc21 (stereo not drawn) | 102 | 20* | 93 | 34 | 19
O=c1oc2ccccc2cc1-c1csc(Nc2nc3ccc(F)cc3s2)n1 | / | / | / | 80 | 68
COc1ccc(OC)c(S(=O)(=O)Nc2ccc(Oc3ccccc3)cc2)c1 | 92 | 94 | 91 | 85 | 71
COc1ccc(C2N(c3cc(Cl)ccc3OC)C(=O)C3CCCN32)cc1OC (stereo not drawn) | 100 | 83 | 99 | 95 | 98
CCN1C(=O)c2cccc3c(S(=O)(=O)NCCc4c[nH]c5ccccc45)ccc1c23 | / | / | / | 86 | 96
CC(=O)c1ccc(NC2=C(N3CCOCC3)C(=O)c3ccccc3C2=O)cc1 | / | / | / | 49 | 38
CCOC(=O)c1cnc(SCc2nc(N)nc(Nc3ccc(F)cc3)n2)nc1N | 91 | 36* | 99 | 51 | 45
O=C(c1ccccc1)c1c[nH]cc1-c1ccccc1 | 96 | 92 | 94 | 97 | 87
Cc1cc(NC(=O)c2c(Br)c(C)nn2C)no1 | / | / | / | 102 | 98
SMILES | Fibroblast inh | H69AR inhibit | HUVEC prolif 384 | bCat KO growth | PTEN del growth
COCCCNCCOCCOc1ccc(Cl)cc1C(C)(C)C | / | / | / | 0.9* | 1.1*
Cc1cc(-n2nc(C)cc2C)n2nc(C)c(-c3ccc(Cl)cc3)c2n1 | 46* | 44 | 83 | 16 | 22
CCN(CC)c1ccc(NC(=O)c2ccco2)c(C)c1 | 106 | 97 | 109 | 92 | 95
O=C(CCN1CCc2ccccc2C1)c1ccc2c(c1)OCCO2 | 80 | 0.7* | 87 | 64 | 80
COC(=O)c1cccc(Cn2c(Cl)c(/C=N/NC(=O)c3ccccc3Cl)sc2=O)c1 | 97 | 31* | 79 | 90 | 78
Cc1ccc2cc3c(NC(=O)c4ccco4)nn(C)c3nc2c1 | 102 | 35* | 75 | 90 | 92
COc1ccc(NC(=O)Nc2nccs2)cc1 | 86 | 20* | 57 | 46 | 53
CCCCCn1c(=O)[nH]c2cc(C(=O)N3CCN(CC)CC3)ccc2c1=O | 92 | 80 | 99 | 90 | 95
CCOC(=O)c1c(CSC(=N)N)n(-c2ccc(Br)cc2)c2cc(Br)c(OC(C)=O)cc12 | / | / | / | 1.3* | 1.6*
O=C(NNC1=C(C(=O)C(F)(F)F)CCC1)c1ccccc1O | 62 | 30* | 6.8* | 74 | 82
OC1(c2ccccc2)CN(c2ccccc2)C2=[N+]1CCS2 (stereo not drawn) | / | / | / | 88 | 83
CC1=C(C(=O)Nc2ccccc2)C(c2ccncc2)C(C#N)=C(SCC(=O)Nc2ccccc2)N1 (stereo not drawn) | 102 | 11* | 91 | 87 | 93
CS(=O)(=O)c1ccc2nc(NC(=O)c3cccs3)sc2c1 | 97 | 25* | 75 | 84 | 74
COc1ccc(S(=O)(=O)Nc2cc(Sc3ncn[nH]3)c(O)c3ccccc23)cc1 | / | / | / | 1.7* | 2.5*
O=C(NC1CCCC1)c1sc(=S)n2c1[nH]c(=O)c1ccccc12 | 96 | 22* | 64 | 69 | 69
O=C(CSc1nc2ccccc2c(=O)n1-c1ccccc1Cl)Nc1cccc(S(=O)(=O)N2CCOCC2)c1 | / | / | / | 91 | 87
Cc1ccccc1C(=O)O/N=C(\N)c1ccncc1 | / | / | / | 82 | 81
COc1cc(C)c(Cl)cc1S(=O)(=O)n1cnc2ccccc21 | 93 | 40* | 87 | 96 | 103
CCC(C)Nc1nc(CN2CCOCC2)nc2sc3c(c12)CCC3 (stereo not drawn) | / | / | / | 74 | 75
CCOc1ccc(NC(=O)C2CSC(c3ccncc3)=N2)cc1 (stereo not drawn) | 101 | 84 | 101 | 100 | 98
Clc1cccc(-c2nnc3sc(-c4ccccc4)nn23)c1 | 104 | 85 | 102 | / | /
Nc1cnc(Br)cc1Br | / | / | / | 104 | 96
CCc1c(C)nc(Nc2nc(C)c3cc(OC)ccc3n2)[nH]c1=O | 89 | 28* | 84 | 48 | 53
Cc1cc(C)nc(-n2nc(C)cc2NC(=O)c2cccc(S(=O)(=O)N3CCCCC3)c2)n1 | / | / | / | 90 | 69
CSc1ccccc1NC(=O)Nc1ccc(Cl)cc1 | 84 | 35* | 47 | 29 | 20
Cn1cc(C(=O)NC2CCCCCC2)c(=O)c2cc(S(=O)(=O)N3CCCC3)ccc21 | / | 54 | 81 | 31 | 29
